An excerpt weighted towards active compounds, which were near 29% of everything screened.
E coli WT exp = E. coli BW25113 growth inhibition, expanded screen; OD600 absorbance; growth inhibition, % at 100 µM; actives 0.15% (n = 98,000);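 active means growth inhibition above about 50% at one test dose, limit read from the data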;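 further: growth measured after 20 h incubation at 37 °C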
CYP2C9 act = CYP2C9 (human) activation; P11712; recombinant CYP2C9, luciferin-H conversion, luminescence; stronger effect = higher value; factor 1 = untreated enzyme, 0 = blocked; activation factor at 5 µM; actives 1.4% (n = 96,000); AID 1024;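 active means activation factor of 2 or more for CYP2C9 at a 5 µM dose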
Target sequence (P11712 whole entry, looked up): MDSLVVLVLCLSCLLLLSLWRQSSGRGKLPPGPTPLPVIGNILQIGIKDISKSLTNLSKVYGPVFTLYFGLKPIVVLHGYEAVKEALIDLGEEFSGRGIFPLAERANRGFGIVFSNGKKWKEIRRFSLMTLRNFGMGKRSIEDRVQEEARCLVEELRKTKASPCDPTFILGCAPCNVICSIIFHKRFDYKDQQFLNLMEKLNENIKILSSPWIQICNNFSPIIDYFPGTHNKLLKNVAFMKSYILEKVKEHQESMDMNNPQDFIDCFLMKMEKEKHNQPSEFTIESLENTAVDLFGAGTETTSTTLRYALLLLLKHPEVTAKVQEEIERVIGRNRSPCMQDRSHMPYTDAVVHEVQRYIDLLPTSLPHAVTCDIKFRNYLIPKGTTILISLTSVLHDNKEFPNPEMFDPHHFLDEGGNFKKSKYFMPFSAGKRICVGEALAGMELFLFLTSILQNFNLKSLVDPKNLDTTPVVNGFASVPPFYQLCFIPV
CYP2C19 inh = inhibitors of human CYP2C19 | inhibition, % at 5 µM | CYP2C19 Supersomes, luciferin-H EGE luminescence, 30 min | P33261 | actives 21% (n = 96,000);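 active means CYP2C19 inhibition above a set limit at 5 µM in the primary screen, cut at about 50% in these data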
CYP2C9 inhib = inhibitors of human CYP2C9; P11712; CYP2C9 Supersomes, luciferin-H conversion, luminescence; inhibition, % at 5 µM; actives 20% (n = 96,000);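 active means blocking of liver enzyme CYP2C9 beyond about 50% at 5 µM, limit read from the data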
tolC growth inh = blocks growth of E. coli BW25113 tolC mutant | OD615 | growth inhibition, % at 10 µM (by protocol) | actives 2.2% (n = 65,000) | AID 573;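 active means growth inhibition at or above a cutoff equal to the mean over every tested compound plus 3 SD, cut at about 60% in these data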;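 further: growth measured after 20 h incubation at 37 °C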
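Signal: optical density read at 615 nm; Assay system: E. coli ΔtolC::kan strain BW25113; Times: 20 h incubation with compound, 37 °C; Dosing: 10 µM final, single dose.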
CYP2C19 activ = increases human CYP2C19 enzyme activity; activation factor at 5 µM; recombinant CYP2C19, luciferin-H EGE luminescence; stronger effect = higher value; 0 = fully inhibited enzyme, 1 = untreated enzyme; 96,000 tested, under 10 active; AID 1025;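 active means activation factor of at least 2 at 5 µM in the primary screen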
Of the large screens only hits and unclear results are named; the others gave an inactive call.

Cc1ccc2nc(NC(=O)CNS(=O)(=O)c3ccc(Br)s3)sc2c1	CYP2C9 inhib 63, tolC growth inh 61
Cc1cc(=O)[nH]c(SCC(=O)c2c(N)n(C)c(=O)n(C)c2=O)n1	none (no result: tolC growth inh)
O=C1CC(c2ccc(S(=O)(=O)NCc3ccncc3)cc2)CN1 (stereo not drawn)	CYP2C19 inh 85, CYP2C9 inhib 54
O=S(=O)(Nc1cccnc1)c1ccc(C2CCCCC2)cc1	none
O=C1C(c2ccccc2)SC(=Nc2ccccc2)N1S(=O)(=O)c1ccccc1 (stereo not drawn)	none (no result: tolC growth inh)
COc1ccccc1CNC(=O)Cn1cccc1	none (no result: tolC growth inh)
NC(=O)c1ccccc1NS(=O)(=O)Cc1ccccc1	CYP2C9 act 4
O=C(CN(Cc1ccc(F)cc1)C(=O)CCC(=O)Nc1ccccn1)NCc1ccco1	none
COc1cccc(C2NC(=O)c3ccccc3O2)c1OC (stereo not drawn)	CYP2C19 inh 86
CC1CCN(C(=S)NC2CCCCC2)CC1	CYP2C19 inh 70 (no result: tolC growth inh)
Cc1nn(-c2ccccc2)c2nc(N)c(C#N)c(-c3ccc(F)cc3)c12	CYP2C9 inhib 84
CN(C(=S)Nc1ccc(F)cc1)C1(c2ccccc2Cl)CCCCC1=O (stereo not drawn)	CYP2C19 inh 83 (no result: tolC growth inh)
CCOc1ccccc1-c1cc(C(=O)N/N=C/c2ccc3c(c2)OCO3)c2ccccc2n1	CYP2C19 inh 50, CYP2C9 inhib 91 (no result: tolC growth inh)
Clc1ccccc1Nc1ncnc2c1nnn2Cc1ccccc1	none
CCOc1ccccc1C1CC(=O)NC2=C1C(=O)CC(C)(C)C2 (stereo not drawn)	none
COC(=O)COc1ccc(S(=O)(=O)Nc2ccccc2SC)cc1	none (no result: CYP2C9 act, CYP2C19 inh, CYP2C9 inhib, CYP2C19 activ)
C=C(C)CSc1nnc(-c2cccc(S(=O)(=O)N(C)C)c2)n1-c1cc(OC)ccc1OC	CYP2C19 inh 86, CYP2C9 inhib 85
COc1ccc(CCn2c(C)cc(C(=O)CSc3nnnn3-c3ccccc3)c2C)cc1OC	CYP2C9 act 2.1
Cc1ccc(CN2CCNC(=O)C2CC(=O)O)o1 (stereo not drawn)	none
Cc1csc(NC(=O)C(NS(=O)(=O)c2ccc(Br)s2)c2ccccc2)n1 (stereo not drawn)	none
CC(C)CC(NC(N)=O)C(=O)OCC(=O)NC(=O)NC1CCCC1 (stereo not drawn)	CYP2C19 inh 57.2
Cc1cccc2sc(NC(=O)CNS(=O)(=O)c3ccc(Br)s3)nc12	CYP2C19 inh 65
O=C1/C(=C\c2cccs2)N=C(c2cccs2)N1Nc1ccccc1	CYP2C9 inhib 58 (no result: tolC growth inh)
COc1cc(OC)cc(C(=O)NC2CCN(Cc3nnnn3Cc3cccs3)CC2)c1	none
CC1CCN(c2ccccc2NC(=O)c2ccc(N3CCOCC3)c([N+](=O)[O-])c2)CC1	none (no result: tolC growth inh)
CCOC(=O)c1ccc(N2C(=O)c3n[nH]c(C)c3C2c2ccc(OC)cc2OC)cc1 (stereo not drawn)	tolC growth inh 68 (no result: E coli WT exp, CYP2C9 act, CYP2C19 inh, CYP2C9 inhib, CYP2C19 activ)
O=C(Nc1ccc2nc(-c3ccc4nc[nH]c4c3)[nH]c2c1)c1cccs1	CYP2C9 inhib 60.7 (no result: tolC growth inh)
COC(=O)CN1C(=O)C(O)(CC(=O)c2ccc(C)cc2)c2cc(Br)ccc21 (stereo not drawn)	none
CC1CCN(Cc2nc3c(c(=O)n(C)c(=O)n3C)n2CCCc2ccccc2)CC1	none (no result: tolC growth inh)
Cc1nnsc1SCCNC(=O)c1ccc(F)cc1	CYP2C19 inh 80 (no result: tolC growth inh)
CC(C)c1ccc(C(=O)CSc2n[nH]c(-c3ccncc3)n2)cc1	CYP2C19 inh 92.6, CYP2C9 inhib 94.3 (no result: tolC growth inh)
O=C1NC2NC(=O)N(C(Cc3ccccc3)C(=O)O)C2N1 (stereo not drawn)	none
Cn1c(SCC(=O)n2c3c(c4ccccc42)CCCC3)nnc1-c1ccccc1	CYP2C9 act 2, CYP2C19 inh 69 (no result: tolC growth inh)
O=C(c1ccc(Nc2cccc(C(F)(F)F)c2)nc1)N1CCCC1	CYP2C19 inh 60, CYP2C9 inhib 66
OC1(c2ccc(OC(F)F)cc2)CSC(=Nc2cccnc2)N1C1CC1 (stereo not drawn)	CYP2C19 inh 100.4 (no result: tolC growth inh)
C=CCn1c(N)cc(=O)nc1SCC(=O)NC(C)c1ccccc1 (stereo not drawn)	CYP2C19 inh 52
COC(=O)c1ccc(CSc2ncn[nH]2)o1	none
COCc1nnc(NS(=O)(=O)c2ccc([N+](=O)[O-])cc2)s1	CYP2C9 inhib 82 (no result: tolC growth inh)
CC(NC(=O)CSc1nc2ccccc2c(=O)n1CCCO)c1ccccc1 (stereo not drawn)	CYP2C19 inh 72, CYP2C9 inhib 90
CCOC(=O)C1=C(c2ccccc2)N(C)C(=O)NC1c1ccc(OC(F)F)c(OC)c1 (stereo not drawn)	CYP2C19 inh 69, CYP2C9 inhib 83
Cc1ccc(N(CC(=O)NC2CCCCC2)C(=O)c2ccc(C)s2)cc1	CYP2C9 inhib 60 (no result: tolC growth inh)
Cc1ccc2[nH]c(=O)c(CN(C)C(=O)c3ccccn3)cc2c1	none
CSc1ccc(S(=O)(=O)Nc2c(C)cccc2C)cc1	none
CCCN(CCC)S(=O)(=O)c1ccc(NC(=O)Cc2cccs2)cc1	CYP2C19 inh 50, CYP2C9 inhib 84 (no result: tolC growth inh)
O=C(CSc1ncnc2c1oc1ccccc12)Nc1cccc(Cl)c1	CYP2C9 inhib 60
Cn1c(SCC(=O)NCc2ccccc2)nnc1C1CC1	none
CSc1ccc(/C=N/n2nnnc2N)cc1	none
Cc1cccc(N2CSC3=C(C#N)C(c4ccc(C)o4)CC(=O)N3C2)c1 (stereo not drawn)	CYP2C9 inhib 86
Cc1[nH]c2c(C)cccc2c(=O)c1Br	none
CCC(C)n1c(SCC(=O)Nc2cc(C)on2)nc2ccccc2c1=O (stereo not drawn)	CYP2C19 inh 61.6, CYP2C9 inhib 52.2 (no result: tolC growth inh)
CCN(CC)c1ccc(C2N(C(=O)N3CCOCC3)CCN2S(=O)(=O)c2ccc(C)cc2)cc1 (stereo not drawn)	none (no result: tolC growth inh)
CCNc1nc(NC(C)C)nc(OCC)n1	none (no result: tolC growth inh)
O=C(CN(CC1CCCO1)S(=O)(=O)c1ccc(S(=O)(=O)NC2CC2)cc1)Nc1ccccc1 (stereo not drawn)	CYP2C19 inh 73.5, CYP2C9 inhib 97.0
CN(C)c1nc(NCc2ccccc2)nc(N/N=C/c2ccc(Cl)cc2Cl)n1	none (no result: tolC growth inh)
CCOC(=O)N1CCC(NC(=O)c2cc3sccc3n2CC)CC1	none
CN(C)S(=O)(=O)c1ccc(NC(=O)Cn2c(-c3ccccc3)noc2=O)cc1	CYP2C19 inh 77.6, CYP2C9 inhib 95.4 (no result: tolC growth inh)
CCOC(=O)C1CCN(C(=O)CC(NS(=O)(=O)c2ccc(OC)cc2)C(C)C)CC1 (stereo not drawn)	none
O=C(NCCOc1ccccc1)c1cncc(Br)c1	CYP2C19 inh 84 (no result: tolC growth inh)
O=C(c1ccccc1)N1CCN(C(=O)c2ccc(OC(F)(F)F)cc2)CC1	none (no result: tolC growth inh)
Cc1csc2nc(CNC(=O)C3CC=CCC3C(=O)O)cn12 (stereo not drawn)	none
COc1ccc(Cl)cc1N1C(=O)C2CCCN2C1c1ccccc1F (stereo not drawn)	none
Cn1cccc1-c1nc2ccc(NC(=O)c3ccccc3)cc2[nH]1	CYP2C19 inh 78, CYP2C9 inhib 68
O=C(CN1C(=O)c2cccc3cccc1c23)N1CCN(c2ccc(F)cc2)CC1	CYP2C9 act 2.2
c1ccc2nc(-c3nc4ccccc4o3)ccc2c1	CYP2C19 inh 71

Source: PubChem BioAssay
